Test results as given in publication PMC4743058 (Genes & Development, 2016).
Where a SMILES comes first, the peptide text is derived from it. The star is where a group is joined. Cbz = O=C(OCc1ccccc1)*

Key:
Hs-p53 = Hs-p53 degradation in p53/Mdm2 double-knockout cells; assay type: cell-based, human; expressed in mouse embryonic fibroblasts; settings: 4 h before harvest, Western blot
Lj-p53 = Lj-p53 degradation in p53/Mdm2 double-knockout cells; assay type: cell-based; settings: 4 h before harvest, Western blot, lane 4
Hs-p53–Lj-Mdm2^Nterm = assay: In vitro pull-down of Hs-p53 by Lj-Mdm2Nterm in presence of inhibitor; assay type: binding, human p53; lamprey (Lethenteron japonicum) Mdm2; settings: in vitro translated proteins, inhibitor 30 min, Fig. 7A lanes 4–6
Hs-p53–HDM2^Nterm = assay: In vitro pull-down of Hs-p53 by HDM2Nterm in presence of inhibitor; assay type: binding, human; settings: in vitro translated proteins, inhibitor 30 min, Fig. 7A lanes 1–3
Lj-p53–Lj-Mdm2^Nterm = assay: In vitro pull-down of Lj-p53 by Lj-Mdm2Nterm in presence of inhibitor; assay type: binding, lamprey (Lethenteron japonicum); settings: Fig. 7A
Procedure, shortened: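 Anti-HA antibody (1 µg per 10 µL Protein G beads, 1 h in PBST–3% BSA) captured in vitro translated HA-tagged Mdm2 N-terminal bait (30 min, rotating). Test compound was added at the required concentrations for 30 min, with DMSO as control. In vitro translated Flag-Lj-p53 was then added for 1 h. Beads were washed, and eluates were heated 5 min at 95°C, run on SDS-PAGE and immunoblotted with HRP anti-Flag.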

Compound | block of Lj-Mdm2-mediated Hs-p53 degradation by proteasome inhibitor (Hs-p53) | block of Lj-Mdm2-mediated Lj-p53 reduction by proteasome inhibitor (Lj-p53) | block of binding of Hs-p53 to Lj-Mdm2Nterm (Hs-p53–Lj-Mdm2^Nterm) | block of binding of Hs-p53 to HDM2Nterm (Hs-p53–HDM2^Nterm) | block of binding of Lj-p53 to Lj-Mdm2Nterm (Lj-p53–Lj-Mdm2^Nterm; in vitro translated proteins, inhibitor 30 min) | interaction with the p53-binding pocket in Lj-Mdm2Nterm (Lj-p53–Lj-Mdm2^Nterm; inferred from pull-down)
CC(C)C[C@@H](C=O)NC(=O)[C@H](CC(C)C)NC(=O)[C@H](CC(C)C)NC(=O)OCc1ccccc1 [MG132] (Cbz-Leu-Leu-Leu-aldehyde) | only partially blocked | partially blocked | – | – | – | –
Nutlin | – | – | not by Nutlin | could block the binding of Hs-p53 to HDM2^Nterm | not by Nutlin | interacts poorly, if at all
